For test [1], the target named is T1, Alpha-1A adrenergic receptor (Rattus norvegicus) (UniProt P43140).
T1 sequence (whole entry): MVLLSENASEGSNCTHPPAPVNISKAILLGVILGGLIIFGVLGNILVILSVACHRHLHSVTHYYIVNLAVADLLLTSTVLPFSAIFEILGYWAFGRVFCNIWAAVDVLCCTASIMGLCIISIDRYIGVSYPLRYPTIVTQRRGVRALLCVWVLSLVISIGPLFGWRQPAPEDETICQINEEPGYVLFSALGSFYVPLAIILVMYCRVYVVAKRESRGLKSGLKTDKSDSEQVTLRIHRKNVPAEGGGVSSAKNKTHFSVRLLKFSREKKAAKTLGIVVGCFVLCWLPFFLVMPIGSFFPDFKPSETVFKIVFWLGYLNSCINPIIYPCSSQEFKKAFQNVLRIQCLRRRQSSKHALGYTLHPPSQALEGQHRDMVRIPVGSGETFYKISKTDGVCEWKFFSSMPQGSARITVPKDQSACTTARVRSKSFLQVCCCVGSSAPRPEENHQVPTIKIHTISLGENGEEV
Description: Antagonist activity at alpha1A adrenoceptor in Wistar rat prostatic vas deferens assessed as inhibition of (-)-noradrenaline-induced contraction after 30 mins. The class given is functional, tissue-based.

For test [2], the target named is T2, Alpha-1A adrenergic receptor (Homo sapiens, UniProt P35348).
T2 sequence (P35348 whole entry): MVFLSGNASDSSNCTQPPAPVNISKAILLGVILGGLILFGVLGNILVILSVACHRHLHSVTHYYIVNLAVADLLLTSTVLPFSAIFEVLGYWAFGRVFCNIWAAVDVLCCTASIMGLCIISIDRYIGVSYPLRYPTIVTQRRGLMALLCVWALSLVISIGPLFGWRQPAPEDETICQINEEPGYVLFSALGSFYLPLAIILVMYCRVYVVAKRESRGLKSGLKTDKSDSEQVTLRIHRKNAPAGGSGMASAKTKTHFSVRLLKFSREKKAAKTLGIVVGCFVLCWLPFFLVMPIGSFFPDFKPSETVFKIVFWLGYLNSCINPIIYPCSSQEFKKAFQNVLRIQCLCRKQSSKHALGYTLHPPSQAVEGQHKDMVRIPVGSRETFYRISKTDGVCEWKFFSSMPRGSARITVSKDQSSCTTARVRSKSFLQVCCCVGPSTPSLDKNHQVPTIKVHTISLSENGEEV
Nature of the test: Displacement of [3H]prazosin from human cloned alpha1A adrenoceptor expressed in CHO cells. Format: cell-based. The essentials: (§1)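 [3H]prazosin binding to cloned human α1-adrenoceptor subtypes expressed in CHO cell membranes. Affinity reported as pKi for each subtype.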
In general terms: In a radioligand displacement assay an active substance lowers the binding of a labelled ligand.

In test [3] the target is T3, Alpha-1B adrenergic receptor (Rattus norvegicus) (UniProt P15823).
T3 sequence (whole entry): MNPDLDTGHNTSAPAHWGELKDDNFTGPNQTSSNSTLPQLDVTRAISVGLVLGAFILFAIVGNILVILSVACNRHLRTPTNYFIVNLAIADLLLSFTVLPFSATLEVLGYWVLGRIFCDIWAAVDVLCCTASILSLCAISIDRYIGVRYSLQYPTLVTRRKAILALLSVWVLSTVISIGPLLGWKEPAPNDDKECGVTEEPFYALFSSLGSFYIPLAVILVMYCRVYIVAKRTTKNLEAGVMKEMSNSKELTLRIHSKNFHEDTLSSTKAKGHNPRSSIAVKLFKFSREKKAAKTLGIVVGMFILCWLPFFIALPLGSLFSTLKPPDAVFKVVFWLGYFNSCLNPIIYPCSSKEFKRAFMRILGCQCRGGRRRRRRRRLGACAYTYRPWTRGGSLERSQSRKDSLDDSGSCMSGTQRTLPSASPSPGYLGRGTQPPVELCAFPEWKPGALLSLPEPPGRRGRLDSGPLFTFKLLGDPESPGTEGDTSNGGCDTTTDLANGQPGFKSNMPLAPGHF
Description: Antagonist activity at alpha1B adrenoceptor in Wistar rat spleen assessed as inhibition of (-)-phenylephrine-induced contraction after 30 mins. Format: functional, tissue-based.

The target of test [4] is T4, Alpha-1B adrenergic receptor (Homo sapiens, UniProt P35368).
T4 sequence (P35368 whole entry): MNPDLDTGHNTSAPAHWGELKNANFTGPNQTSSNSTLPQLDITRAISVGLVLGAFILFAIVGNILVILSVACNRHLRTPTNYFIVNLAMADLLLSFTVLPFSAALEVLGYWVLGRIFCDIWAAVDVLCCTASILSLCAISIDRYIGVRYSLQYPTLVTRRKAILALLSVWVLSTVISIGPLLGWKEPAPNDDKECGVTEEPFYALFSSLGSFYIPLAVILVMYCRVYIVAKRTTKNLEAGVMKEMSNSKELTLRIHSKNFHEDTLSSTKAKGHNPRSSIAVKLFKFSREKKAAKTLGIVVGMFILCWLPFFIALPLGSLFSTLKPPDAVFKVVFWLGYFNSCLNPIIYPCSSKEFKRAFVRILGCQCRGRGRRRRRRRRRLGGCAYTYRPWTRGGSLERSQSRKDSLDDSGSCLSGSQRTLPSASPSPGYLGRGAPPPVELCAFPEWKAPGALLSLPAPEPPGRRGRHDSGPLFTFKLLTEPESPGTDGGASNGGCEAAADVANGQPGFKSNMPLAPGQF
Nature of the test: Displacement of [3H]prazosin from human cloned Alpha-1B adrenoceptor expressed in CHO cells. The class given is cell-based. The essentials:
as §1

The target in test [5] is T5, Alpha-1D adrenergic receptor (Rattus norvegicus) (UniProt P23944).
T5 sequence (whole entry): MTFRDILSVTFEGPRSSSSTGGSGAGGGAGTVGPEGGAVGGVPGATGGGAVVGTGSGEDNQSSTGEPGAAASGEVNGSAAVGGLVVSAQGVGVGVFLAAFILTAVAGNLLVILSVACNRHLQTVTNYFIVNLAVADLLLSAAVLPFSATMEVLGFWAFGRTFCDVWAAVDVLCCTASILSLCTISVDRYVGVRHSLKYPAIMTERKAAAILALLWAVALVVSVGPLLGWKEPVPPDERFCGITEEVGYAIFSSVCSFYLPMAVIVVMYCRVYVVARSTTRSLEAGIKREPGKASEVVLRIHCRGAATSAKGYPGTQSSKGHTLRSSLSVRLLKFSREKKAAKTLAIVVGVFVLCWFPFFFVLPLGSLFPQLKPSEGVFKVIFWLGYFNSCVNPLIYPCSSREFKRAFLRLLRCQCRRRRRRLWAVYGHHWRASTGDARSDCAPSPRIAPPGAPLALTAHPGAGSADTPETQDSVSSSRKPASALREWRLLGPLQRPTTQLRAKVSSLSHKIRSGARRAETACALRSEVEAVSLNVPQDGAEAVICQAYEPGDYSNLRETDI
Description: Antagonist activity at Alpha-1D adrenoceptor in Wistar rat thoracic aorta assessed as inhibition of (-)-noradrenaline-induced contraction after 30 mins. The class given is functional, tissue-based.

The test system of test [6] is PC-3. Description: Cytotoxicity against human PC3 cells after 48 hrs by SRB assay. To be noted: for GI50 / TGI / CC50: PC-3, 48 h; for CC50: read-out: LC50 (the source's name). The class given is functional. The essentials: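 PC-3 human prostate cancer cells. Growth measured by sulforhodamine B staining following the NCI protocol. […] Values are means of quadruplicate determinations ± standard error (n = 5).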

Activity calls are given as the source filed them. No cut-off for these calls is given here.

In general, pKb refers to −log10 of the Kb, conventionally taken in molar units. As usually defined, the Ki is a dissociation constant, usually derived from enzyme kinetics or from competition with a known ligand. A low value points to tighter binding. A word on the GI50: it is the concentration that inhibits growth by half. A low value points to greater sensitivity of the cells. By TGI is commonly meant the concentration at which net growth stops. Read a high TGI as less potent growth arrest. For `c1ccc(OCCNC[C@@H]2COC[C@H](c3ccccc3)O2)cc1` (relative stereo), the pKb in test [1] worked out at 6.72; in test [3] it was 7.12; in test [5], 6.77. Further, the Ki in test [2] and in test [4] was more than 1 µM in each case. This compound registered a GI50 in test [6] of 158 µM. The TGI in test [6] was 223 µM. For the same compound, the CC50 in test [6] came out at 281 µM.

Take `COc1ccccc1OCCNC[C@@H]1COC[C@@H](c2ccccc2)O1` (relative stereo): the pKb in test [1] came to 7.22; in test [3] it was 7.96; in test [5], 7.83. The Ki is 0.0871 µM in test [2] and 0.302 µM in test [4]. The compound further had a GI50 in test [6] of 199 µM. Also, net growth in test [6] stopped (TGI) at 251 µM. Further, the CC50 in test [6] was more than 300 µM.

`COc1cccc(OC)c1OCCNC[C@@H]1CO[C@@H](c2ccccc2)CO1` (relative stereo): the pKb is 7.21 in test [1], 7.02 in test [3] and 7.26 in test [5]. The Ki in test [2] was 0.513 µM; in test [4], more than 1 µM. The result in test [6] was inactive. Besides, the GI50 in test [6] is 29 µM.

`COc1cccc(OC)c1OCCNC[C@@H]1COC[C@@H](c2ccccc2)O1` (relative stereo): the pKb stood at 5.8 in test [1], 5.75 in test [3] and 7.11 in test [5]. Besides, the Ki in test [2] and in test [4] was more than 1 µM in each case. For the same compound, it took 112 µM to inhibit growth in test [6] by half (GI50). The compound further displayed a TGI in test [6] of 199 µM. The CC50 in test [6] came to 288 µM.

Source of the values: ChEMBL document CHEMBL1140161, “Structure-activity relationships in 1,4-benzodioxan-related compounds. 9. From 1,4-benzodioxane to 1,4-dioxane ring as a promising template of novel alpha1D-adrenoreceptor antagonists, 5-HT1A full agonists, and cytotoxic agents” (J Med Chem, 2008).
